HCV NS3 hel inh: inhibitors of HCV NS3 helicase, primary screen, biochemical, Cy5 molecular beacon fluorescence; 290,000 compounds, 0.56% hits; Hepatitis C virus NS3 helicase; inhibition, % at 10.9 µM; NS3 helicase DNA unwinding; AID 1800, 2009;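 active = inhibition above the mean of all tested compounds plus 3 SD, set per campaign, cut at about 35% in these data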;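 note: 0% = DMSO wells and 100% = thioflavine S control wells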
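Assay system – hepatitis C virus NS3 helicase domain fragment enzyme · Buffer or medium – MOPS pH 6.5, MgCl2, DTT, Tween20, BSA · Reagent – Cy5/quencher beacon DNA duplex and ATP to start · Compound – single 10.9 µM dose · Timing – 1 h at 25 °C · Technique – Cy5 beacon fluorescence read at start and 1 h · Measure – % inhibition of unwinding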
EBNA-1 inhibitor: EBNA-1 DNA-binding inhibitors, primary screen, biochemical, fluorescence polarization | inhibition, % at 14.8 µM | 300,000 compounds, 0.34% hits; in the data active = inhibition above about 28%
GRIN3A LBD mod: binders of NR3A ligand-binding domain, primary screen, biophysical, differential scanning fluorimetry, uHTS; Glutamate receptor ionotropic, NMDA 3A (GRIN3A) ligand-binding domain; NR3A LBD differential scanning fluorimetry, Tm shift; 0% = protein alone, 100% = glycine-bound protein; Tm shift relative to glycine control, % at 25 µM; 340,000 compounds, 2.5% hits;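 active = melting temperature shift of at least 10% of the positive control shift, at one fixed dose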
ZTA counter: ZTA (EBV) inhibition in EBNA-1 counter-screen. P03206. ZTA-DNA binding, fluorescence polarization. inhibition, % at 11 µM. 320,000 compounds, 0.15% hits. AID 2234; in the data active = inhibition above about 33%
Target sequence (P03206 whole entry, looked up): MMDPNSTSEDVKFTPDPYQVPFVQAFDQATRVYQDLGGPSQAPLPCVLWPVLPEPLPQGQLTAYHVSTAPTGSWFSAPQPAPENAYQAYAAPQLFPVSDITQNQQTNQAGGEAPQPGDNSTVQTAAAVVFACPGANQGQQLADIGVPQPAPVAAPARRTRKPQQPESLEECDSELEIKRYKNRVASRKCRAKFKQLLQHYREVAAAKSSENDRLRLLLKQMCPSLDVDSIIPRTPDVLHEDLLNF
FID counter: compounds displacing fluorescent DNA intercalator, primary screen, artefact control for HCV NS3 helicase inhibitor project, biochemical, FID fluorescence; DNA fluorescent intercalator displacement; inhibition, % at 7.9 µM; 290,000 compounds, 0.17% hits; in the data active = inhibition above about 37%;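 note: 0% = vehicle and 100% = reference compound; higher means more ethidium bromide displaced from hairpin DNA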
FGF22 binding: binders of human FGF22 protein, primary screen, FGF22 synaptogenesis inhibitor project, biophysical, thermal shift, single point; recombinant FGF22 thermal shift, SYPRO orange fluorescence; percent of sucrose octasulfate shift, DMSO zero; Fibroblast growth factor 22 (Homo sapiens), Q9HCT0; activity (Tm shift, normalised), % at 9.99 µM; 340,000 compounds, 1.5% hits;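 active = mean Tm shift, scaled 0 neutral to 100 positive control, at about 1.3% or above, every replicate too, limit read from the data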
Target sequence (Q9HCT0 whole entry, looked up): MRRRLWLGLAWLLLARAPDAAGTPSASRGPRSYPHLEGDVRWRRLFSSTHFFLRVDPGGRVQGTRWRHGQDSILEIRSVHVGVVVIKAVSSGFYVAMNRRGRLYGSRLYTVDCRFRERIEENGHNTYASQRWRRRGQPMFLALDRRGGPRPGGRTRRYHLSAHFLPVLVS
Active calls of the source: *; · = no result shown. Only some compounds are listed: those with a hit (about 3.6% of all), similar ones and a draw of the others.

SMILES	HCV NS3 hel inh	EBNA-1 inhibitor	GRIN3A LBD mod	ZTA counter	FID counter	FGF22 binding
O=S(=O)(N[C@H]1CC[C@@H](CCn2cc(-c3cccnc3)nn2)O[C@H]1CO)c1ccc(F)cc1	·	·	·	·	·	0
C[C@H]1CN([C@@H](C)CO)C(=O)c2cc(NC(=O)C3CCCCC3)ccc2O[C@@H]1CN(C)C(=O)Nc1ccc(C(F)(F)F)cc1	·	·	·	·	·	0
CCOC(=O)c1ccccc1NS(=O)(=O)c1ccc(C)cc1	0	-17	0	11	-11	·
CC(C)(C)c1cc(CCC(=O)NCc2ccncc2)cc(C(C)(C)C)c1O	5	12	-1	6	-27	·
O=S(=O)(/N=C(/Nc1ccc(Cl)c(S(=O)(=O)Nc2ccccc2Cl)c1)c1ccc(F)cc1)c1ccccc1	-7	0	14*	6	-16	0
Cc1cc(C)cc(NC(=S)NCc2ccncc2)c1	3	7	0	11	-7	44*
CCC(c1ccccc1)c1nc(-c2ccccn2)no1 (stereo not given)	-14	-13	-1	6	-12	·
Cc1sc2ncnc(N3CCC(C(=O)Nc4ccc(Cl)c(Cl)c4)CC3)c2c1C	·	·	11*	2	·	0
CCCCOP(=O)(c1ccc(N(C)C)cc1)C(Nc1ccccc1)c1ccccc1 (stereo not given)	3	-2	13*	-11	-34	0
O=C(C[C@@H]1CC[C@@H]2[C@H](COC[C@@H](O)CN2C(=O)Nc2ccccc2)O1)NCc1ccccc1F	·	·	·	·	·	0
COc1ccc2c3c([nH]c2c1)[C@H](CO)N(C(=O)CC1CC1)CC31CN(C(=O)CC2CC2)C1	·	·	·	·	·	0
CC1=NN(c2ccccc2)C(=O)/C1=C\c1cn(CCC#N)nc1-c1ccc(Cl)cc1	7	-8	-3	2	-2	44*
O=C(Nc1ccccc1)Nc1ccc(F)c([N+](=O)[O-])c1	5	4	26*	-14	10	·
COc1ccccc1CNC(=O)C[C@H]1CC[C@H]2[C@@H](COC[C@H](O)CN2C(=O)Nc2ccc(Cl)cc2)O1	·	·	·	·	·	0
CCCNC(=O)Nc1ccc2c(c1)C(=O)N(C)C[C@H](OC)[C@@H](C)CN(C(=O)C1CCC1)[C@@H](C)CO2	·	·	·	·	·	0
CCOc1c2ccc(C(=O)NCc3ccc(OC(F)(F)F)cc3)cc2nn1CC	-3	0	-2	10	-21	0
O=C1NCCNC(=O)c2ccccc2OCCOc2ccccc21	7	-4	6	19	-4	1
CO[C@H]1CN(C)C(=O)c2ccc(NC(=O)C3CCOCC3)cc2OC[C@@H](C)N(C(=O)c2ccccc2)C[C@H]1C	·	·	·	·	·	0
COC(=O)c1cc(NS(=O)(=O)c2ccc(N3CCCCC3)c([N+](=O)[O-])c2)cc(C(=O)OC)c1	-6	9	6	-3	-10	·
Cc1ccc(/C=N/NC(=O)c2nnn(-c3nonc3N)c2C(C)C)s1	11	12	11*	9	-13	0
COc1cc(/C=N/NC(=O)c2cc(-c3ccccc3Cl)nc3ccccc23)cc(OC)c1O	·	-5	4	11	·	0
Cc1ccc2oc(=O)cc(/C=C/c3ccccc3)c2c1	-5	2	18*	-15	-11	·
CC(C)NC(=O)N1C[C@H]2[C@@H](c3ccccc31)[C@H](CO)N2C(=O)c1ccncc1	·	·	·	·	·	-1
COc1cc(CCNC(=O)c2cnn3ccccc23)cc(OC)c1OC	2	8	22*	7	-12	0
CC1CCN(CCOc2cccc(Br)c2)CC1	-8	-3	11*	2	8	·
CN1C(=O)c2cc(NC(=O)Nc3ccccc3F)ccc2OC[C@H]2O[C@@H](CC(=O)NCc3ccc(-c4ccccc4)cc3)CC[C@H]21	·	·	·	·	·	0
CC(C)C[C@@H](CN1CCCC1CN1C(=S)NC[C@@H]1Cc1ccc(O)cc1)N1C[C@H](Cc2ccc(O)cc2)N(CC2CCCCCC2)C1=S (stereo not given in full)	·	·	36*	·	·	0
CCCCOc1ccc(/C=C/C(=O)NCCc2nc3ccccc3[nH]2)cc1	-7	-4	12*	0	-3	·
